Experimental data from ChEMBL document CHEMBL1154315, “Discovery of 3-(2-cyano-4-pyridyl)-5-(4-pyridyl)-1,2,4-triazole, FYX-051 - a xanthine oxidoreductase inhibitor for the treatment of hyperuricemia [corrected]” (Bioorg Med Chem Lett, 2009).

What was measured:
[1] = molecular target: T1, Xanthine dehydrogenase/oxidase (Bos taurus, UniProt P80457); test: Inhibition of bovine milk XOR-mediated uric acid formation after 15 mins by spectrophotometer
Rattus norvegicus [2] = test: Reduction of uric acid level in rat serum at 0.3 mg/kg, po after 6 hrs by phosphotungstic acid method; assay type: functional; parameters: scale not given: the % may be the effect or the level left
How it was run: (§1)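 Rats were dosed orally. Blood was drawn from the orbital sinus 2 or 6 h later, clotted 1 h at room temperature and centrifuged. Serum uric acid was measured by the phosphotungstic acid method. Values are mean ± SD of at least three rats.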

CYP3A4 = CYP3A4 (Homo sapiens, UniProt P08684); test: Inhibition of CYP3A4 in human liver microsomes assessed as inhibition of testosterone hydroxylation at 10 uM by HPLC analysis; assay type: ADME, Microsome; parameters: dose 10 uM; settings: probe testosterone (hydroxylation)
Chain of CYP3A4 (P08684 whole entry): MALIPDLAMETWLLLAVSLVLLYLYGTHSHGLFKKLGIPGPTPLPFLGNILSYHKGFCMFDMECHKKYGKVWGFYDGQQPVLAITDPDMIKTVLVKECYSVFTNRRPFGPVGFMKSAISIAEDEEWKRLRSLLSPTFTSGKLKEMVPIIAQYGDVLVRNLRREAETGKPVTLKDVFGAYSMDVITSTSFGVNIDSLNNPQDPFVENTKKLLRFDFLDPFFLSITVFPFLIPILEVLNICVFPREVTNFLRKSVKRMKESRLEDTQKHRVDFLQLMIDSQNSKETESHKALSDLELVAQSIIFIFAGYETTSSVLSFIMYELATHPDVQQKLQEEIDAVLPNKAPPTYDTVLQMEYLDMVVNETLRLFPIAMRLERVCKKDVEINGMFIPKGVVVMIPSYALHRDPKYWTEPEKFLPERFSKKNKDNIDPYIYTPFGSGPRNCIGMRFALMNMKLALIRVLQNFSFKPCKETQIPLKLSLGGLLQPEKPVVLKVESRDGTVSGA

[3] = Cmax in rat at 1 mg/kg, po by LC-MS method; assay type: ADME, organism-based; parameters: dose 1 mg/kg, route oral; settings: in vivo
How it was run: (§2)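 After oral dosing to rats, jugular vein blood was collected at predetermined times and centrifuged to plasma. Plasma was mixed with acetonitrile containing an internal standard and centrifuged, and the supernatant was analysed by LC–MS.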

[4] = Cmax in rat at 3 mg/kg, po by LC-MS method; assay type: ADME, organism-based; parameters: dose 3 mg/kg, route oral; settings: in vivo; how it was run: as §2
Rattus norvegicus [5] = test: Reduction of uric acid level in rat serum at 1 mg/kg, po after 6 hrs by phosphotungstic acid method; assay type: functional; parameters: scale not given: the % may be the effect or the level left; how it was run: as §1
Rattus norvegicus [6] = test: Reduction of uric acid level in rat serum at 3 mg/kg, po after 6 hrs by phosphotungstic acid method; assay type: functional; parameters: scale not given: the % may be the effect or the level left; how it was run: as §1
Rattus norvegicus [7] = test: Reduction of uric acid level in rat serum at 0.3 mg/kg, po after 2 hrs by phosphotungstic acid method; assay type: functional; parameters: scale not given: the % may be the effect or the level left
How it was run: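 Test compound dosed orally to rats; blood drawn from orbital sinus 2 or 6 h post-dose, clotted 1 h at room temperature, centrifuged. Serum uric acid measured by phosphotungstic acid method. Mean ± SD of at least three rats.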

[8] = Half life in rat at 3 mg/kg, po by LC-MS method; assay type: ADME, organism-based; parameters: dose 3 mg/kg, route oral; settings: in vivo
[9] = Bioavailability in rat at 3 mg/kg; assay type: ADME, organism-based; settings: in vivo
[10] = molecular target: T1, Xanthine dehydrogenase/oxidase; test: Inhibition of bovine milk XOR-mediated uric acid formation at 10 uM after 15 mins by spectrophotometer; settings: cattle, 0.25 h

T1 sequence (P80457 whole entry): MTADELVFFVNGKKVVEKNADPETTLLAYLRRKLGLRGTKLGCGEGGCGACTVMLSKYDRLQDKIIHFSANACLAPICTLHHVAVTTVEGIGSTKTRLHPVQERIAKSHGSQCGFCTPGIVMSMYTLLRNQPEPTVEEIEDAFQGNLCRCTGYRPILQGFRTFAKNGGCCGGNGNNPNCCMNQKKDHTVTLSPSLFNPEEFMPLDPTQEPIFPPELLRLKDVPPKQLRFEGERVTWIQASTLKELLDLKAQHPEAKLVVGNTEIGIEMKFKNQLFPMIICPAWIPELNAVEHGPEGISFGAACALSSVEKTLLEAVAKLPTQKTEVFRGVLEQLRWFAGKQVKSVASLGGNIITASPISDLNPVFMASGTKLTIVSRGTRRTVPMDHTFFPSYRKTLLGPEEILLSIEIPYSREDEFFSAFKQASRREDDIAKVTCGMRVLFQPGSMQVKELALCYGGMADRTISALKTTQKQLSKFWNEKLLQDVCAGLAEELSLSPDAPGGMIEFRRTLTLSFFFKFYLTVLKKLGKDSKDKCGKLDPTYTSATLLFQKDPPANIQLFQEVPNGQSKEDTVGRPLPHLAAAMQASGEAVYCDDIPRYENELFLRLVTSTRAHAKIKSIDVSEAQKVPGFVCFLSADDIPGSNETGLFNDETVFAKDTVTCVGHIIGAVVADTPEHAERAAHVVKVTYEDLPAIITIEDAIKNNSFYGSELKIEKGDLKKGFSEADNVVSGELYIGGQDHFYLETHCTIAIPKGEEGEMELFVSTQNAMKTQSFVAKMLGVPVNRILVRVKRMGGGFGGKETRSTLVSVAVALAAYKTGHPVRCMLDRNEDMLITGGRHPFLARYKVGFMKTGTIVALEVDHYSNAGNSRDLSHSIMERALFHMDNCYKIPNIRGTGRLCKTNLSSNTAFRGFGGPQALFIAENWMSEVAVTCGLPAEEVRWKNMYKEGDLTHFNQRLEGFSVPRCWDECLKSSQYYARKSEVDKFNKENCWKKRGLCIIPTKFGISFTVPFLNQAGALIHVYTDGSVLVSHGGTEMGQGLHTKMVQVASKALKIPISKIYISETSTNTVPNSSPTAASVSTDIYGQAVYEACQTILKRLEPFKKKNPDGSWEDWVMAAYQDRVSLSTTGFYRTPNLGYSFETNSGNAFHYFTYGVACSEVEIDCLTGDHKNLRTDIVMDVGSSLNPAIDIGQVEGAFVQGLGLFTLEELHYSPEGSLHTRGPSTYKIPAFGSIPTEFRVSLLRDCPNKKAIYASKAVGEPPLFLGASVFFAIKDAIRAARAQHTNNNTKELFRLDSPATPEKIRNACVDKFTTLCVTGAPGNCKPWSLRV

Row | Compound | IC50 [1] | Activity (Rattus norvegicus [2]) | other results
1 | COc1ccc(-c2n[nH]c(-c3ccncc3)n2)cc1[N+](=O)[O-] | 3.3 nM | 19.6% | 
2 | Fc1cc(-c2n[nH]c(-c3ccncc3)n2)ccn1 | 48 nM | -0.2% | inhibition at 10 µM (CYP3A4): 40.2%
3 | Cc1cc(-c2nc(-c3ccncc3)n[nH]2)ccn1 | 28 nM | -0.4% | inhibition at 10 µM (CYP3A4): 24.7%; Cmax [3]: 1240 ng/mL
4 | Cc1cc(-c2n[nH]c(-c3ccnc(C#N)c3)n2)ccn1 | 59 nM | 41.1% | inhibition at 10 µM (CYP3A4): 4.7%; Cmax [4]: 3970 ng/mL
5 | Cc1cc(-c2n[nH]c(-c3ccnc(OCC(C)C)c3)n2)ccn1 | 63 nM | 2.3% | Cmax [4]: 1440 ng/mL
6 | c1cncc(-c2n[nH]c(-c3ccncc3)n2)c1 | 130 nM |  | inhibition at 10 µM (CYP3A4): 10.4%; Activity (Rattus norvegicus [5]; dose 1 mg/kg): -7.7%
7 | N#Cc1cc(-c2n[nH]c(-c3ccnc(C#N)c3)n2)ccn1 | 18 nM | 32% | 
8 | CC(C)COc1ccc(-c2n[nH]c(-c3ccnc(C#N)c3)n2)cn1 | 590 nM |  | Activity (Rattus norvegicus [6]): -6.1%
9 | Cc1cc(-c2n[nH]c(-c3ccnc(-c4ccccc4)c3)n2)ccn1 | 59 nM | 8% | 
10 | Cc1cc(-c2nc(-c3ccc(OCC(C)C)nc3)n[nH]2)ccn1 | 170 nM | 13% | 
11 | CSc1cc(-c2nc(-c3ccnc(C)c3)n[nH]2)ccn1 | 170 nM | 19.2% | 
12 | c1ccc(-c2cc(-c3n[nH]c(-c4ccncc4)n3)ccn2)cc1 | 6.8 nM | -0.4% | 
13 | Cc1cc(-c2nc(-c3ccc(OCC(C)C)c([N+](=O)[O-])c3)n[nH]2)ccn1 | 10 nM | 39.1% | 
14 | O=[N+]([O-])c1cc(-c2n[nH]c(-c3ccncc3)n2)ccc1Cl | 4.7 nM | 0.9% | 
15 | CC(C)COc1cc(-c2nc(-c3ccnc(C#N)c3)n[nH]2)ccn1 |  | 1.9% | 
16 | Cc1cc(-c2n[nH]c(-c3ccnc(C)c3)n2)ccn1 | 310 nM | 26.1% | inhibition at 10 µM (CYP3A4): 15.3%
17 | Clc1cc(-c2n[nH]c(-c3ccncc3)n2)ccn1 | 7.9 nM |  | inhibition at 10 µM (CYP3A4): 54.1%; Cmax [4]: 4360 ng/mL; Activity (Rattus norvegicus [5]; dose 1 mg/kg): 26.5%
18 | CC(C)COc1ccc(-c2n[nH]c(-c3ccncc3)n2)cc1[N+](=O)[O-] | 3.7 nM | 33.7% | 

Row | Compound | IC50 [1] | Activity (Rattus norvegicus [2]) | other results
19 | CC(C)COc1ccc(-c2n[nH]c(-c3ccncc3)n2)cn1 | 24 nM | 13.4% | Activity (Rattus norvegicus [6]): 13.4%
20 | c1cc(-c2n[nH]c(-c3ccncc3)n2)ccn1 | 170 nM |  | inhibition at 10 µM (CYP3A4): 18.5%; Activity (Rattus norvegicus [5]; dose 1 mg/kg): -6.8%
21 | CC(C)COc1ccc(-c2n[nH]c(-c3ccncc3)n2)cc1C#N | 4.9 nM | 36.3% | 
22 | COc1ccc(-c2n[nH]c(-c3ccnc(C)c3)n2)cc1[N+](=O)[O-] | 17 nM | 19.3% | 
23 | N#Cc1cc(-c2n[nH]c(-c3ccnc(Cl)c3)n2)ccn1 | 39 nM | 33.6% | inhibition at 10 µM (CYP3A4): 3.6%; Cmax [4]: 5340 ng/mL
24 | Cc1cc(-c2nc(-c3ccc(OCC(C)C)c(C#N)c3)n[nH]2)ccn1 | 17 nM | 46% | 
25 | CSc1cc(-c2nc(-c3ccnc(C#N)c3)n[nH]2)ccn1 |  | -3.7% | 
26 | Cc1cc(-c2n[nH]c(-c3ccnc(SCC(C)C)c3)n2)ccn1 | 46 nM | 4.5% | 
27 | Oc1ncnc2[nH]ncc12 [ALLOPURINOL] |  | -3.3% | Activity (Rattus norvegicus [7]): 35.9%
28 | N#Cc1cc(-c2n[nH]c(-c3ccncc3)n2)ccn1 [TOPIROXOSTAT] | 5.3 nM | 51.1% | inhibition at 10 µM (CYP3A4): 18.6%; Activity (Rattus norvegicus [7]): 59.9%; half-life [8]: 19.7 h; bioavailability [9]: 69.6%
29 | Cc1cc(-c2nc(-c3ccc(Cl)c([N+](=O)[O-])c3)n[nH]2)ccn1 | 30 nM | 19.8% | 
30 | N#Cc1cc(-c2n[nH]c(-c3ccnc(-c4ccccc4)c3)n2)ccn1 |  | 4.2% | 
31 | Cc1cc(-c2n[nH]c(-c3ccnc(Cl)c3)n2)ccn1 | 89 nM | 32.9% | Cmax [4]: 4070 ng/mL
32 | Brc1cc(-c2n[nH]c(-c3ccncc3)n2)ccn1 | 9.9 nM | -6.2% | 
33 | CC(C)CSc1cc(-c2nc(-c3ccnc(C#N)c3)n[nH]2)ccn1 |  | -1.4% | 
34 | c1ccc(-c2n[nH]c(-c3ccncc3)n2)nc1 |  |  | inhibition at 10 µM (CYP3A4): 20.3%; inhibition at 10 µM [10]: 31%
35 | N#Cc1ccc(-c2n[nH]c(-c3ccncc3)n2)cn1 | 38 nM |  | Activity (Rattus norvegicus [5]; dose 0.3 mg/kg, in the assay text read “at 0.3 mg/kg” for “at 1 mg/kg”): -4%
36 | COCCOCCOc1ccc(-c2nc(-c3ccnc(C)c3)n[nH]2)cc1C#N | 31 nM | 52% | 
